Experiments:
[1] = system: Influenza A virus; test: Antiviral activity against Influenza virus (A/Sweden/3/50/ (H1N1)) in dog kidney (MDCK) cells expressed.; assay type: functional, organism-based
In short: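 Plaque reduction assay. Confluent MDCK monolayers were infected with 50-150 PFU in the presence of compound, then overlaid with nutrient agarose containing 0.1 µg/mL trypsin, 100 µg/mL DEAE-dextran and compound. After 3-4 days at 36 °C, cells were formalin-fixed and methyl violet-stained, and plaques were counted as % of the untreated infected control, in triplicate. IC50 came from mean-versus-log concentration curves.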

[2] = Cytotoxicity in uninfected dog kidney (MDCK) cells.; assay type: cell-based; settings: Canis lupus familiaris
In short: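 Dividing MDCK cells seeded at 2 × 10^4 cells/well in 24-well plates; compound added to growth medium at various concentrations. Cell growth compared with untreated controls over 4 days incubation (3-4 cell doublings).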

SMILES | IC50 [1] | IC50 [2]
COc1nc(N)nc2c1ncn2[C@@H]1O[C@H](CO)[C@@H](O)[C@H]1F | 16 µM | > 500 µM
CSc1ncnc2c1ncn2[C@@H]1O[C@H](CO)[C@@H](O)[C@H]1F | > 100 µM | > 500 µM
OC[C@H]1O[C@@H](n2cnc3c(O)ncnc32)[C@H](F)[C@@H]1O | > 100 µM | > 500 µM
Nc1nc(F)nc2c1ncn2[C@@H]1O[C@H](CO)[C@@H](O)[C@H]1F | > 100 µM | 120 µM
CSc1nc(N)nc2c1ncn2[C@@H]1O[C@H](CO)[C@@H](O)[C@H]1F | > 100 µM | > 500 µM
CCOc1nc(N)nc2c1ncn2[C@@H]1O[C@H](CO)[C@@H](O)[C@H]1F | 29 µM | > 500 µM
Cc1nc(N)nc2c1ncn2[C@@H]1O[C@H](CO)[C@@H](O)[C@H]1F | > 100 µM | > 500 µM
CCOc1ncnc2c1ncn2[C@@H]1O[C@H](CO)[C@@H](O)[C@H]1F | > 100 µM | > 500 µM
COc1nc(N)c2ncn([C@@H]3O[C@H](CO)[C@@H](O)[C@H]3F)c2n1 | > 100 µM | > 500 µM
Nc1nc(NC2CC2)c2ncn([C@@H]3O[C@H](CO)[C@@H](O)[C@H]3F)c2n1 | 72 µM | > 500 µM
Nc1nc(I)c2ncn([C@@H]3O[C@H](CO)[C@@H](O)[C@H]3F)c2n1 | 23 µM | 300 µM
Nc1nc(N)c2ncn([C@@H]3O[C@H](CO)[C@@H](O)[C@H]3F)c2n1 | 15 µM | > 500 µM
Nc1nc(Cl)c2ncn([C@@H]3O[C@H](CO)[C@@H](O)[C@H]3F)c2n1 | 17 µM | > 500 µM
Nc1ncc2ncn([C@@H]3O[C@H](CO)[C@@H](O)[C@H]3F)c2n1 | > 100 µM | > 500 µM
Cc1nc(N)c2ncn([C@@H]3O[C@H](CO)[C@@H](O)[C@H]3F)c2n1 | > 100 µM | > 500 µM
OC[C@H]1O[C@@H](n2cnc3c(NC4CC4)ncnc32)[C@H](F)[C@@H]1O | > 100 µM | > 500 µM
COc1ncnc2c1ncn2[C@@H]1O[C@H](CO)[C@@H](O)[C@H]1F | > 100 µM | > 500 µM
CCCOc1nc(N)nc2c1ncn2[C@@H]1O[C@H](CO)[C@@H](O)[C@H]1F | 36 µM | > 500 µM
Nc1ncnc2c1ncn2[C@@H]1O[C@H](CO)[C@@H](O)[C@H]1F [2'-BETA-FLUORO-2',3'-DEOXYADENOSINE] | 52 µM | 320 µM

Source: ChEMBL document CHEMBL1126663, “Purine 2'-deoxy-2'-fluororibosides as antiinfluenza virus agents” (J Med Chem, 1993)
